In article PMC4111141 (Bioorganic & medicinal chemistry letters, 2014):

Molecular target: T1, Orco derived from Drosophila melanogaster (DmOrco) (Drosophila melanogaster, UniProt Q9VNB5)
T1 sequence (Q9VNB5 1-486): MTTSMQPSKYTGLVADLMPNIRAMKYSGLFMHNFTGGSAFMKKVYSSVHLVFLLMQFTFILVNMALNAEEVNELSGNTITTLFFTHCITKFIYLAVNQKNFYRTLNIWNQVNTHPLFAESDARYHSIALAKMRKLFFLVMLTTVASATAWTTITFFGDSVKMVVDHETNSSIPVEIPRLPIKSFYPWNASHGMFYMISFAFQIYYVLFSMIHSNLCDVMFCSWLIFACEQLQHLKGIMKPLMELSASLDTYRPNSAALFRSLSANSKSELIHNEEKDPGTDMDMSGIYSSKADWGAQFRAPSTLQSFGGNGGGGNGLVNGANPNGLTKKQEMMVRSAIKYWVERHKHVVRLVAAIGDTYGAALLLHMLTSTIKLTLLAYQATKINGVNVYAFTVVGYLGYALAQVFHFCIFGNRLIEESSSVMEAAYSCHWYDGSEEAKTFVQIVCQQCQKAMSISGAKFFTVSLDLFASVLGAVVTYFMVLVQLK
Test: high-throughput calcium mobilization/imaging assay for Orco agonist activity
Assay type: cell-based
Details: HEK293 cells stably expressing DmOrco; for % VUAA1 efficacy: maximum agonism of the compound, normalized to the activity of VUAA1; for EC50: mean result of 4 experiments, LA = Low agonism, agonism only at the highest concentration tested, no EC50 could be calculated
Outline: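 HEK293 cells stably expressing Drosophila melanogaster Orco, alone or in some cases with tuning OR subunits. Calcium mobilization/imaging read in high-throughput format across increasing test compound concentrations. EC50 and maximal agonism were taken from concentration-response curves. Maximal agonism was expressed as a percentage of reference agonist VUAA1 activity. Values are the mean of 4 experiments.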

| Compound | Orco agonist activity (in words) | % VUAA1 efficacy | EC50 [µM] | EC50 (listed as VUAA1) [µM] |
| --- | --- | --- | --- | --- |
| CCc1cccc(NC(=O)CSc2nnc(-c3cccnc3)n2CC)c1 [6b] | completely abrogated activity | No agonism |  |  |
| CCc1ccc(NC(=O)CSc2nnc(-c3cccnc3)n2CC)cc1 [6a] |  | 100% | 35.1 | 35 |
| CCn1c(SCC(=O)Nc2ccc(Br)cc2)nnc1-c1cccnc1 [6j] |  | No agonism |  |  |
